Data published in PMC3858840 (Journal of molecular biology, 2013).

How the values were obtained:
CaM (calmodulin) = assay: Direct interaction between moesin-FERM and CaM; assay type: binding; details: up to 10 µM moesin-FERM; 0.3 mM CaCl2; ex 340 nm
[1] = tested on: TMR-CLS/POPC/POPS liposome; assay type: binding, human; details: added alone, before moesin-FERM; 15% POPS/85% POPC; 0.3 mM CaCl2; 575 nm
Outline: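 TMR-CLS was extruded (400-nm filter) into 15% POPS/85% POPC liposomes at 1:1000 peptide:lipid and diluted to about 5 nM in 50 mM Tris–HCl, 150 mM NaCl, 0.3 mM CaCl₂, pH 7.4. Additions carried 5 nM liposome. First 3 µM Ca/CaM, then moesin-FERM (400 nM, then 100 nM steps). TMR emission was recorded continuously at 575 nm (excitation 542 nm).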

B1: moesin-FERM: FERM domain of human moesin (residues 1–346), recombinant (protein)
chain: MPKTISVRVTTMDAELEFAIQPNTTGKQLFDQVVKTIGLREVWFFGLQYQDTKGFSTWLKLNKKVTAQDVRKESPLLFKFRAKFYPEDVSEELIQDITQRLFFLQVKEGILNDDIYCPPETAVLLASYAVQSKYGDFNKEVHKSGYLAGDKLLPQRVLEQHKLNKDQWEERIQVWHEEHRGMLREDAVLEYLKIAQDLEMYGVNYFSIKNKKGSELWLGVDALGLNIYEQNDRLTPKIGFPWSEIRNISFNDKKFVIKPIDKKAPDFVFYAPRLRINKRILALCMGNHELYMRRRKPDTIEVQQMKAQAREEKHQKQMERAMLENEKKKREMAEKEKEKIEREKEE
With B1 the “change in IAEDANS fluorescence emission of IAEDANS-CaM” value (CaM (calmodulin)) was “little change in the IAEDANS fluorescence emission” and the “change in TMR fluorescence of TMR-CLS/POPS liposome on addition” value [1] was “decrease of TMR fluorescence emission”.
